Our source for the inhibition and IC50 values is ChEMBL document CHEMBL2062417, “Biotinylated quercetin as an intrinsic photoaffinity proteomics probe for the identification of quercetin target proteins” (Bioorg Med Chem, 2011).

One experiment has as its system Jurkat. Briefly: Inhibition of heat shock-induced HSP70 expression in human Jurkat cells at 145 uM treated 2 hrs before beat shock challenge measured after 8 hrs by Western blotting. It is filed as functional, cell-based. In short, it runs like this:
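Jurkat cells (low basal HSP70) got 145 μM compound or DMSO vehicle for 2 h, then a 30 min 43 °C heat shock and 8 h recovery at 37 °C. HSP70 and actin were read by Western blot. Controls were unheated cells and heated cells with no additive.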
(A western blot detects proteins with antibodies after separation by electrophoresis.)

For experiment [1], the target named is Calcium/calmodulin-dependent protein kinase type II subunit beta (Homo sapiens, UniProt Q13554). In words: Inhibition of CAMK2 using autocamtide-2 as substrate after 30 mins by PKLight assay.

One may read the IC50 as the midpoint of a concentration-inhibition curve.

Calls of active or inactive are those of the source. The calls are words filed in the database; no cut-off is given here.

Sequence of Calcium/calmodulin-dependent protein kinase type II subunit beta (Q13554 whole entry): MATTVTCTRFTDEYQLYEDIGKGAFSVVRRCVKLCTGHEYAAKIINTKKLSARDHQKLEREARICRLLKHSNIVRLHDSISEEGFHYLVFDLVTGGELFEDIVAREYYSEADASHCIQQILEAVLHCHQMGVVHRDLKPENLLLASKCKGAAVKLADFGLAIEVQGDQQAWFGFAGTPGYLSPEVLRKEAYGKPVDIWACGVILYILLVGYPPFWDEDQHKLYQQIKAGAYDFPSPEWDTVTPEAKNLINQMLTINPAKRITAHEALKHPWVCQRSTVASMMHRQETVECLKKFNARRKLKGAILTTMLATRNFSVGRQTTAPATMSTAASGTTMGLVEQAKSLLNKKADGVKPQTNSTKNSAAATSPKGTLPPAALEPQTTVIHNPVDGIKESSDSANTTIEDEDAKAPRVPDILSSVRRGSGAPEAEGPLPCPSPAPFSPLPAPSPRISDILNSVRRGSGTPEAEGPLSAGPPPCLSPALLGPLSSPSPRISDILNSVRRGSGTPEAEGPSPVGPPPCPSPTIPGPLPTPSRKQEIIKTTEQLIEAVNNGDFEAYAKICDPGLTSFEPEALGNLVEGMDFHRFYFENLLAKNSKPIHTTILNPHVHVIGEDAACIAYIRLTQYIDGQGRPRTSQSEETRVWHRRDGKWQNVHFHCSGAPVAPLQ

Regarding `O=c1c(O)c(-c2ccc(O)c(O)c2)oc2cc(O)cc(O)c12` [QUERCETIN], the inhibition entry in the experiment on Jurkat was “Active”. The IC50 in experiment [1] amounted to 3 µM.
